Experiments:
[1] = Cytotoxicity against human CFU-GM cells at 63 ug/disk by Valeriote soft agar disk diffusion method; format: cell-based
Summary of the method: (§1)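 Corbett–Valeriote soft agar disk diffusion assay. Sample is loaded onto a disk at the stated µg/disk and placed on soft agar cultures of the cells. The read-out is the size of the zone of inhibition around the disk. Zones for the solid tumour line (Colon38) are compared with those for leukaemia cells (L1210) or normal CFU-GM cells to judge differential cytotoxicity.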

L1210 [2] = test: Cytotoxicity against mouse L1210 cells at 63 ug/disk by Valeriote soft agar disk diffusion method; format: functional; summary of the method: as §1
MC-38 [3] = test: Cytotoxicity against […] cells at 63 ug/disk by Valeriote soft agar disk diffusion method; format: functional; summary of the method: as §1
L1210 [4] = test: Cytotoxicity against mouse L1210 cells at 1.5 ug/mL by Valeriote soft agar disk diffusion method; format: functional
Summary of the method: (§2)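 Corbett–Valeriote soft agar disk diffusion assay, with doses given per disk. Zones of inhibition around sample disks were compared between solid tumor cells (Colon38, ColonH116, LungH125) and either leukemia cells (L1210 or CEM) or normal CFU-GM cells. Zone sizes were used to score differential (solid tumor-selective) cytotoxicity.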

L1210 [5] = test: Cytotoxicity against mouse L1210 cells at 1.5 ug/mL by Valeriote soft agar disk diffusion method
MC-38 [6] = test: Cytotoxicity against […] cells at 1.5 ug/mL by Valeriote soft agar disk diffusion method; format: functional; summary of the method: as §2
[7] = Cytotoxicity against human H125 cells at 1.5 ug/mL by Valeriote soft agar disk diffusion method; format: functional; summary of the method: as §2
[8] = Cytotoxicity against human NCI60 cells; format: functional; details: for TGI: read-out: pTGI (converted)
CCRF-CEM [9] = test: Cytotoxicity against human CEM cells at 1.5 ug/mL by Valeriote soft agar disk diffusion method; format: functional; summary of the method: as §2
CCRF-CEM [10] = test: Cytotoxicity against human CEM cells at 1.5 ug/mL by Valeriote soft agar disk diffusion method
[11] = Cytotoxicity against human H116 cells at 1.5 ug/mL by Valeriote soft agar disk diffusion method; format: functional; summary of the method: as §2
[12] = Cytotoxicity against human H125 cells at 1.5 ug/mL by Valeriote soft agar disk diffusion method
MC-38 [13] = test: Cytotoxicity against […] cells at 1.8 ug/mL by Valeriote soft agar disk diffusion method; format: functional; summary of the method: as §2
[14] = Cytotoxicity against human H116 cells at 1.5 ug/mL by Valeriote soft agar disk diffusion method
[15] = Cytotoxicity against human CFU-GM cells at 113 ug/disk by Valeriote soft agar disk diffusion method; format: cell-based; summary of the method: as §1
L1210 [16] = test: Cytotoxicity against mouse L1210 cells at 113 ug/disk by Valeriote soft agar disk diffusion method; format: functional; summary of the method: as §1
MC-38 [17] = test: Cytotoxicity against […] cells at 113 ug/disk by Valeriote soft agar disk diffusion method; format: functional; summary of the method: as §1
MC-38 [18] = test: Cytotoxicity against […] cells at 1.5 ug/mL by Valeriote soft agar disk diffusion method

SMILES	Activity [1]	Activity (L1210 [2])	Activity (MC-38 [3])	Activity (L1210 [4])	Activity (L1210 [5])	Activity (MC-38 [6])	Activity [7]	GI50 [8]	LC50 [8]	TGI [8]	Activity (CCRF-CEM [9])	Activity (CCRF-CEM [10])	Activity [11]	Activity [12]	Activity (MC-38 [13])	Activity [14]	Activity [15]	Activity (L1210 [16])	Activity (MC-38 [17])	Activity (MC-38 [18])
C=C1[C@@H](O)C[C@H]2C(C)(C)[C@@H](O)[C@H](Cl)C[C@]2(C)[C@H]1C[C@H](O)[C@H]1CC(=O)NC1=O	100 Zone units	500 Zone units	400 Zone units	–	–	–	–	–	–	–	–	–	–	–	–	–	–	–	–	–
C=C1[C@@H](O)C[C@H]2C(C)(C)[C@@H](Cl)[C@H](Cl)C[C@]2(C)[C@H]1C[C@H](O)[C@H]1CC(=O)NC1=O [DICHLOROLISSOCLIMIDE]	–	–	–	550 Zone units	550 Zone units	550 Zone units	550 Zone units	5.5 nM	20000 nM	123 nM	550 Zone units	550 Zone units	550 Zone units	550 Zone units	550 Zone units	550 Zone units	–	–	–	–
C=C1CC(=O)[C@H]2C(C)(C)[C@@H](Cl)[C@H](Cl)C[C@]2(C)[C@H]1C[C@H](O)[C@H]1CC(=O)NC1=O	–	–	–	–	–	–	–	–	–	–	–	–	–	–	–	–	350 Zone units	250 Zone units	650 Zone units	–
CC1=CC(=O)[C@H]2C(C)(C)[C@@H](Cl)[C@H](Cl)C[C@]2(C)[C@H]1C[C@H](O)[C@H]1CC(=O)NC1=O [HATERUMAIMIDE D]	–	–	–	–	–	–	–	977 nM	44700 nM	12300 nM	–	–	–	–	–	–	–	–	–	–
C=C1[C@@H](O)C[C@H]2C(C)(C)C[C@H](Cl)C[C@]2(C)[C@H]1C[C@H](O)[C@H]1CC(=O)NC1=O [CHLOROLISSOCLIMIDE]	–	–	–	550 Zone units	550 Zone units	550 Zone units	550 Zone units	5.75 nM	16600 nM	129 nM	550 Zone units	550 Zone units	550 Zone units	550 Zone units	–	550 Zone units	–	–	–	550 Zone units

Reference: ChEMBL document CHEMBL1148211, “Cytotoxic lissoclimide-type diterpenes from the molluscs Pleurobranchusalbiguttatus and Pleurobranchus forskalii” (J Nat Prod, 2004)
